# Data: PMC7058367 (Biochemical pharmacology, 2018)
# Read-outs that look alike come from different tables or passages of the source.
# How the values were obtained:
# [1] = biological target: GluN1/GluN2A^ΔCTD receptors (Rattus norvegicus, UniProt P35439+Q00959); format: cell-based
# Summary of the method: (§1)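 Xenopus laevis oocytes were injected with GluN1a:GluN2 RNA at a 1:3 molar ratio (15-30 ng total; 10-20-fold more for CTD-deleted subunits) and kept in ND-96 at 17 °C for 1-5 days. TEVC was run at -60 mV in 116 mM NaCl, 2 mM KCl, 0.3 mM BaCl2, 5 mM HEPES, pH 7.4. […] Full-length controls came from the same batch and day; mean ± s.e.m.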
# GluN1/GluN2D receptors = GluN1/GluN2D receptors (Rattus norvegicus, UniProt P35439+Q62645); format: cell-based
# GluN1/GluN2D receptors, sequence (Q62645 28-1323, other chains not shown): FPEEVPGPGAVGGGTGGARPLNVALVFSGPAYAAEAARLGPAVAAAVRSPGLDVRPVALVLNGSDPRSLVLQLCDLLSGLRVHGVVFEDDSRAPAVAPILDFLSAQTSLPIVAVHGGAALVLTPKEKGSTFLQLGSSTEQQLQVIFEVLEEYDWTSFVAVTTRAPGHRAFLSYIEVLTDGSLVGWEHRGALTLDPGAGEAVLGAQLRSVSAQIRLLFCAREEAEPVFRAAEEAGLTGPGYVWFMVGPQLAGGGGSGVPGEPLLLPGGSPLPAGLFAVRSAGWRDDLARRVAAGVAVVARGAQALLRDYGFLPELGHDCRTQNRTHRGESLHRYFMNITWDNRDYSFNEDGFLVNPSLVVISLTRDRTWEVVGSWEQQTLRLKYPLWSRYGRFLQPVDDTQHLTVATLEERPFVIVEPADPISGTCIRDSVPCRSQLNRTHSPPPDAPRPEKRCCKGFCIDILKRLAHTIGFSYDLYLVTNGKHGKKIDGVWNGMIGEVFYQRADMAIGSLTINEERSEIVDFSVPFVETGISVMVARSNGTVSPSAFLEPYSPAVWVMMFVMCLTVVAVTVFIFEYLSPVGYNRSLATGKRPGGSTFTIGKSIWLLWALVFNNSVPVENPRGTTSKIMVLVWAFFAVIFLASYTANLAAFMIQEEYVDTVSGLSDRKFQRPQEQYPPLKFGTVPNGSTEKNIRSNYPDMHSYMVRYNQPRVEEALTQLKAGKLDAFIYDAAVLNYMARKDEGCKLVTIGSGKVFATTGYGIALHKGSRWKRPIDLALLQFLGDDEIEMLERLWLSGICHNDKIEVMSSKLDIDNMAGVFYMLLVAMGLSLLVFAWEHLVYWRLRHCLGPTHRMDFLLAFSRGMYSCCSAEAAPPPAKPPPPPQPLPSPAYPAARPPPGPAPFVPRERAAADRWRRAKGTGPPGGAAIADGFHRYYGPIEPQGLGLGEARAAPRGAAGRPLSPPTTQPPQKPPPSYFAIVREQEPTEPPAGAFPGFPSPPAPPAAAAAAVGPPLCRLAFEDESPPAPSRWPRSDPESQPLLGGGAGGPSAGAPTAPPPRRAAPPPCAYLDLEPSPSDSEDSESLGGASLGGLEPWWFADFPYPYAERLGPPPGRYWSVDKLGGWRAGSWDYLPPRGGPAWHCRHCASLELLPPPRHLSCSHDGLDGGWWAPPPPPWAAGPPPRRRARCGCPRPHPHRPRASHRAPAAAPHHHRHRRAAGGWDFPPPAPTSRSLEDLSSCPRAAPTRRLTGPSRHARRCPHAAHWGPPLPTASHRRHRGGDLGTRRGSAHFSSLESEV
# Summary of the method: (§2)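 Oocytes expressed wild-type GluN1a/GluN2 receptors from 15-30 ng RNA (1:3 molar) and were held in ND-96 at 17 °C for 1-5 days. For Ca2+ chelation, 5 mM EGTA (50 nL) was injected 1-2 h before recording, with uninjected and water-injected oocytes as controls. TEVC was run at -60 mV in 116 mM NaCl, 2 mM KCl, 0.3 mM BaCl2, 5 mM HEPES (pH 7.4). […] Values are mean ± s.e.m.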
# [2] = biological target: GluN1/GluN2D^ΔCTD receptors (Rattus norvegicus, UniProt P35439+Q62645); format: cell-based
# GluN1/GluN2D^ΔCTD receptors, sequence (Q62645 28-869 limits assumed, stated change not applied, other chains not shown): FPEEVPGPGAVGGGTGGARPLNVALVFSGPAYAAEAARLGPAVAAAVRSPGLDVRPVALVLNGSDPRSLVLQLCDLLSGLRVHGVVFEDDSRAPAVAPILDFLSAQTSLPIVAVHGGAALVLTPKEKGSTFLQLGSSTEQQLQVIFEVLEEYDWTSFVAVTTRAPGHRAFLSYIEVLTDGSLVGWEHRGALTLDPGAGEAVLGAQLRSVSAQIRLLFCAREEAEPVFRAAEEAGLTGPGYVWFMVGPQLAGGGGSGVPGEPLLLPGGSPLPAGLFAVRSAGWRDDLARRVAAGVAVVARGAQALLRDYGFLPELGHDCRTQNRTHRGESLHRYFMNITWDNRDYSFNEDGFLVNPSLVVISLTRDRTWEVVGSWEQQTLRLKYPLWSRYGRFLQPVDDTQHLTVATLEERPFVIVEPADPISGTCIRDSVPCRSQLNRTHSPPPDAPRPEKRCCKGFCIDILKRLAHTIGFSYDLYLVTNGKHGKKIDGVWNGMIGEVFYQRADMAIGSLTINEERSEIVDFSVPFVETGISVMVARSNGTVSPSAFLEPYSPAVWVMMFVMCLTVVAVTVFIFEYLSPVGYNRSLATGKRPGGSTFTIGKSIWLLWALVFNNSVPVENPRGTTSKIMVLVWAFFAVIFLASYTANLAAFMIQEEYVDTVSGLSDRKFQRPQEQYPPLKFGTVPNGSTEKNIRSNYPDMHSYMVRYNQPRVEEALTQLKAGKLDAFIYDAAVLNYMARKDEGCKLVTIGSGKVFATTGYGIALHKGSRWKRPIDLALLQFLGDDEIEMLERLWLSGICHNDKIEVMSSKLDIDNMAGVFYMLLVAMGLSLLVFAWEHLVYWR
# [3] = biological target: GluN1^ΔCTD/GluN2A receptors (Rattus norvegicus, UniProt P35439+Q00959); format: cell-based; conditions: for effect of GluN1 CTD-deletion on modulator activity at GluN2A receptors: vs GluN1^WT/GluN2A, GNE-8324 30 µM, PAS 100 µM, DQP-1105 50 µM, TCN-201 10 µM (Fig. 4E, 5G-I)
# Summary of the method: as §1
# GluN1/GluN2A receptors = GluN1/GluN2A receptors (Rattus norvegicus, UniProt P35439+Q00959); format: cell-based
# Summary of the method: as §1
# GluN1/GluN2C receptors = GluN1/GluN2C receptors (Rattus norvegicus, UniProt P35439+Q00961); format: cell-based
# GluN1/GluN2C receptors, sequence (Q00961 20-1237, other chains not shown): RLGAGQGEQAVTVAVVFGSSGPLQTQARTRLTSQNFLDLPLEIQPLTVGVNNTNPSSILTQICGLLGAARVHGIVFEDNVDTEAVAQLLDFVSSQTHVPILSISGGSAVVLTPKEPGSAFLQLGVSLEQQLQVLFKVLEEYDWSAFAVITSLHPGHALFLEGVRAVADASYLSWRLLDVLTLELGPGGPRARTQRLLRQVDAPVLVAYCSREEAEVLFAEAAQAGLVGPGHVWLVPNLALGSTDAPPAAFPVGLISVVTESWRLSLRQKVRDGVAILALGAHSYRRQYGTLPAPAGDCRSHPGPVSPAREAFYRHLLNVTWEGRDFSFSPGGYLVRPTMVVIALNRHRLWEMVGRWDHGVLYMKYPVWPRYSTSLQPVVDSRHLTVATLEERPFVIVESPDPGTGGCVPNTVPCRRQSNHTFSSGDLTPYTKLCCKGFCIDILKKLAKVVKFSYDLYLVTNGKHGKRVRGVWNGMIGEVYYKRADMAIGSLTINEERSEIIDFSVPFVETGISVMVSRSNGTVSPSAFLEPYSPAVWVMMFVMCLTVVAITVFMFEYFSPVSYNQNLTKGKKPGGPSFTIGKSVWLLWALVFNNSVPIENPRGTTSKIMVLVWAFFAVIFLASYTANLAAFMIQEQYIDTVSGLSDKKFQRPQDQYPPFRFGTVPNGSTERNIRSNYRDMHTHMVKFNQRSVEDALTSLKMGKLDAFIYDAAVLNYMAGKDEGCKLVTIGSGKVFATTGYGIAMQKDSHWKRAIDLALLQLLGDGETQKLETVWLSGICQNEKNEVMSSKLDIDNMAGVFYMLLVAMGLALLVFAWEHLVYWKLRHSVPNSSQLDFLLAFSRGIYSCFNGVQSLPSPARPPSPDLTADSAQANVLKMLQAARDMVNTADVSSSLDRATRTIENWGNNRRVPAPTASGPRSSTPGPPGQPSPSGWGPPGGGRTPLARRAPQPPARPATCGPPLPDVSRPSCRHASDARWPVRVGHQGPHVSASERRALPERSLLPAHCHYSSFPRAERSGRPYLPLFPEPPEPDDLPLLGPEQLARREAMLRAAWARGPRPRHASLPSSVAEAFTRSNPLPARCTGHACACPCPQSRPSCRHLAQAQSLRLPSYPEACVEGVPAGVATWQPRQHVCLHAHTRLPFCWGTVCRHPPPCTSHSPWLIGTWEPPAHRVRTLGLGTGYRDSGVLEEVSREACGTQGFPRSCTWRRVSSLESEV
# Summary of the method: as §2
# [4] = biological target: GluN1/GluN2C^ΔCTD receptors (Rattus norvegicus, UniProt P35439+Q00961); experiment: Two-electrode voltage clamp of GluN2C CTD-deleted receptors; format: cell-based
# GluN1/GluN2C^ΔCTD receptors, sequence (Q00961 20-842, stated change not applied, other chains not shown): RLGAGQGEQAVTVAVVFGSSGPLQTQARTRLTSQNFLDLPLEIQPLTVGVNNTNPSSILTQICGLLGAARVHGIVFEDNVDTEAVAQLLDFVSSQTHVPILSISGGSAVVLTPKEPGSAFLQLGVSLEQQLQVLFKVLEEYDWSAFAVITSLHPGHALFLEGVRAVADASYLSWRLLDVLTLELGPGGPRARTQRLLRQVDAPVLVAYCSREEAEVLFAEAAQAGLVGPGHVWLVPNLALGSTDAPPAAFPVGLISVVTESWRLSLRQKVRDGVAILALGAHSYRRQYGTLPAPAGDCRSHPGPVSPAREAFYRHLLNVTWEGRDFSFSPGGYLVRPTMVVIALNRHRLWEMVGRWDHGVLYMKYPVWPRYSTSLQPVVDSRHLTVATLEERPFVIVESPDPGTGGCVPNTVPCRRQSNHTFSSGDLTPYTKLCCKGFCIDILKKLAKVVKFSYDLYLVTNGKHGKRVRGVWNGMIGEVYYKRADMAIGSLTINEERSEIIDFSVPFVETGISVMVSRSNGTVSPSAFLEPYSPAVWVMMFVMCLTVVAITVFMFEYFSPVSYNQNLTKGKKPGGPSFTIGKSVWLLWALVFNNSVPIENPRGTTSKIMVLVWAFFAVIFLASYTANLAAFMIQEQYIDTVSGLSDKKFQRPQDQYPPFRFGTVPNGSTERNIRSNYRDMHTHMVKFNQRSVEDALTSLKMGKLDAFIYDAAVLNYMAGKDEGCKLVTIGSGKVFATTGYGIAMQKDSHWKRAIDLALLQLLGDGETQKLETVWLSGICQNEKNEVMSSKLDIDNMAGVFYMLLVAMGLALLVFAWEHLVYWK
# Summary of the method: (§3)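 Xenopus laevis oocytes were injected with GluN1a and GluN2 RNA at a 1:3 molar ratio. The CTD was removed by a stop codon at GluN1 838K or GluN2C 855K, and 10-20-fold more RNA than wild type was injected. Oocytes were kept in ND-96 at 17 °C for 1-5 days. TEVC was run at -60 mV in Ba2+ buffer (pH 7.4). […] Full-length receptors were run alternately on the same day and oocyte batch. Values are mean ± s.e.m.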
# [5] = biological target: GluN1/GluN2B^ΔCTD receptors (Rattus norvegicus, UniProt P35439+Q00960); format: cell-based; conditions: for % potentiation of agonist-evoked current: 10 µM L-glutamate/10 µM glycine (Fig. 2B, 4B)
# [6] = biological target: GluN1^ΔCTD/GluN2D receptors (Rattus norvegicus, UniProt P35439+Q62645); format: cell-based
# GluN1^ΔCTD/GluN2D receptors, sequence (Q62645 28-1323, stated change not applied, other chains not shown): as the sequence (Q62645 28-1323, other chains not shown) above
# Summary of the method: as §3
# GluN1/GluN2B receptors = GluN1/GluN2B receptors (Rattus norvegicus, UniProt P35439+Q00960); format: cell-based
# [7] = biological target: GluN1^ΔCTD/GluN2B receptors (Rattus norvegicus, UniProt P35439+Q00960); format: cell-based; conditions: 100 µM compound; 10 µM L-glutamate/10 µM glycine (Fig. 2C)
# Summary of the method: as §1
# [8] = biological target: GluN1^ΔCTD/GluN2C receptors (Rattus norvegicus, UniProt P35439+Q00961); format: cell-based; conditions: 100 µM compound; 10 µM L-glutamate/10 µM glycine (Fig. 2C)
# GluN1^ΔCTD/GluN2C receptors, sequence (Q00961 20-1237, stated change not applied, other chains not shown): as the sequence (Q00961 20-1237, other chains not shown) above
# Summary of the method: as §1
# [9] = test system: GluN1 CTD in neurons expressing GluN1-GFP, GluN2A and GluN1-mCherry; experiment: CTD-FRET; format: cell-based, rat; conditions: 75 µM compound, absence of agonists, imaged 10 min after application (Fig. 8)
# Summary of the method: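 Rat primary hippocampal neurons were transfected at DIV 7-10 with ~2 µg total DNA (GluN1-GFP, GluN2A, GluN1-mCherry) by lipofection and imaged at 16-18 DIV in 0.87x HBSS, 5 mM HEPES, 1 mM glucose, 2.5 mM MgCl2, 0.5 mM CaCl2. Baseline and 10 min post-compound two-photon FLIM images were taken, each neuron imaged twice, compounds interleaved. Lifetimes were fit single-exponential and analysed blind; two preparations pooled.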
# [10] = 10 µM compound, 10 µM L-glutamate/10 µM glycine (Fig. 5C)
# [11] = 10 µM compound, 10 µM L-glutamate/10 µM glycine (Fig. 5D-F)
# [12] = 10 µM compound, 10 µM L-glutamate/10 µM glycine, GluN2A^WT (Fig. 5D-F)
# [13] = 10 µM compound, 10 µM L-glutamate/10 µM glycine (Fig. 4D)
# [14] = 100 µM compound, 10 µM L-glutamate/10 µM glycine (Fig. 2B, 5A)
# [15] = 10 µM FSK and 1 mM IBMX for 10 minutes, 50 µM UBP684, 100 µM PS (Fig. 7B, C)
# [16] = 100 µM compound, control cells for U73122 experiment (Fig. 6J)
# [17] = 100 µM compound, 10 µM L-glutamate/10 µM glycine (Fig. 2C)
# [18] = 30 µM compound, 10 µM L-glutamate/10 µM glycine (Fig. 4A, 5B)
# [19] = 30 µM compound, vs WT (Fig. 5B)
molecule,measurement,setting,value
Cc1ccc2[nH]c(=O)c(C3=NN(C(=O)CCC(=O)O)C(c4ccc(Br)cc4)C3)c(-c3ccccc3)c2c1 (stereo not drawn) [DQP-1105],% inhibition of agonist-evoked current,"[1]; 50 µM compound, 10 µM L-glutamate/10 µM glycine (Fig. 5C)",82 ± 4%
same,% inhibition of agonist-evoked current,"GluN1/GluN2D receptors; 10 µM compound, 10 µM L-glutamate/10 µM glycine, GluN2D^WT (Fig. 5C)",87 ± 1%
same,% inhibition of agonist-evoked current,[2]; [10],97 ± 2%
same,effect of GluN1 CTD-deletion on modulator activity at GluN2A receptors,[3],did not observe any effect
same,% inhibition of agonist-evoked current,"GluN1/GluN2A receptors; 50 µM compound, 10 µM L-glutamate/10 µM glycine, WT (Fig. 5C)",39 ± 3%
same,% inhibition of agonist-evoked current,"GluN1/GluN2C receptors; 10 µM compound, 10 µM L-glutamate/10 µM glycine, WT (Fig. 5C)",69 ± 2%
same,% inhibition of agonist-evoked current,[4]; [10],79 ± 4%
O=C(NNC(=O)c1ccc(CNS(=O)(=O)c2ccc(F)c(Cl)c2)cc1)c1ccccc1 [TCN-201],% inhibition of agonist-evoked current,[1]; [11],53 ± 5%
same,effect of GluN1 CTD-deletion on modulator activity at GluN2A receptors,[3],did not observe any effect
same,% inhibition of agonist-evoked current,GluN1/GluN2A receptors; [12],82 ± 2%
NCCCNCCCCNCCCN [Spermine],% potentiation of agonist-evoked current,[5]; 100 µM compound,57 ± 5%
Cc1ncc(CNC(=O)c2cnc(CNS(=O)(=O)c3ccc(F)c(Cl)c3)cn2)s1 [MPX-004],% inhibition of agonist-evoked current,[1]; [11],29 ± 13%
same,% inhibition of agonist-evoked current,GluN1/GluN2A receptors; [12],75 ± 8%
Cc1ncc(CNC(=O)c2cnc(CNS(=O)(=O)c3ccc(F)c(F)c3)c(C)n2)s1 [MPX-007],% inhibition of agonist-evoked current,[1]; [11],36 ± 6%
same,% inhibition of agonist-evoked current,GluN1/GluN2A receptors; [12],77 ± 9%
COC(=O)c1ccc(C2C(C(C)=O)=C(O)C(=O)N2CCc2c(C)[nH]c3ccccc23)cc1 (stereo not drawn) [PYD-106],% potentiation of agonist-evoked current,"GluN1/GluN2C receptors; 30 µM compound, 10 µM L-glutamate/10 µM glycine, GluN2C^WT (Fig. 4C)",64 ± 4%
same,% potentiation of agonist-evoked current,"[4]; 30 µM compound, 10 µM L-glutamate/10 µM glycine (Fig. 4C)",21 ± 3%
COc1ccc(OCC2c3cc(OC)c(OC)cc3CCN2C(=O)c2cccc(Cl)c2)cc1 (stereo not drawn) [CIQ],effect of GluN1 CTD-deletion on PAM activity,"[6]; 10 µM compound, vs wild-type GluN1/GluN2D (Fig. 4F)",significantly reduced
same,% potentiation of agonist-evoked current,"GluN1/GluN2D receptors; 10 µM compound, 10 µM L-glutamate/10 µM glycine, GluN2D^WT (Fig. 4D)",72 ± 11%
same,% potentiation of agonist-evoked current,[2]; [13],48 ± 5%
same,% potentiation of agonist-evoked current,"GluN1/GluN2C receptors; 10 µM compound, 10 µM L-glutamate/10 µM glycine, GluN2C^WT (Fig. 4D)",89 ± 8%
same,% potentiation of agonist-evoked current,[4]; [13],113 ± 13%
"CC(=O)[C@H]1CC[C@H]2[C@@H]3CC[C@@H]4C[C@H](OS(=O)(=O)O)CC[C@]4(C)[C@H]3CC[C@]12C [PAS, 5β-pregnan-3α-ol-20-onesulphate]",% inhibition of agonist-evoked current,"GluN1/GluN2B receptors; 100 µM compound, 10 µM L-glutamate/10 µM glycine, GluN2B^WT (Fig. 5A)",67 ± 1%
same,% inhibition of agonist-evoked current,"[5]; 100 µM compound, 10 µM L-glutamate/10 µM glycine (Fig. 5A)",76 ± 3%
same,% inhibition of agonist-evoked current,[1]; [14],89 ± 2%
same,% inhibition of agonist-evoked current,[2]; [14],85 ± 5%
same,effect of GluN1 CTD-deletion on modulator activity at GluN2A receptors,[3],did not observe any effect
same,% inhibition of agonist-evoked current,"GluN1/GluN2A receptors; 100 µM compound, 10 µM L-glutamate/10 µM glycine, GluN2A^WT (Fig. 5A)",61 ± 3%
same,% inhibition of agonist-evoked current,[4]; [14],93 ± 1%
5-Pregnen-3β-ol-20-onesulphate [PS],effect of PKC activation by PMA on PAM activity,"GluN1/GluN2B receptors; 2 µM PMA for 10 minutes, 50 µM UBP684, 100 µM PS (Fig. 7E, F)",unaffected
same,effect of PKA activation on % potentiation,GluN1/GluN2B receptors; [15],unchanged
same,% potentiation of agonist-evoked current,GluN1/GluN2B receptors; [16],82 ± 10%
same,effect of EGTA injection on modulation,GluN1/GluN2B receptors; 5 mM EGTA injected vs controls (Fig. 6F),no significant effect
same,% potentiation of agonist-evoked current,[5]; 100 µM compound,74 ± 10%
same,% potentiation of agonist-evoked current,[7],156 ± 25%
same,effect of PKC activation by PMA on PAM activity,"[1]; 2 µM PMA for 10 minutes, 50 µM UBP684, 100 µM PS (Fig. 7G, H)",significantly increased
same,% inhibition of agonist-evoked current,[1]; [14],23 ± 4%
same,modulation in dose-response experiment,"[1]; all doses, the lowest being 3 µM, 10 µM L-glutamate/10 µM glycine (Fig. 3)",NAM activity at all doses
same,% inhibition of agonist-evoked current,[6]; [17],45 ± 6%
same,% inhibition of agonist-evoked current,[8],66 ± 5%
same,IC50,"GluN1/GluN2D receptors; 10 µM L-glutamate/10 µM glycine, WT GluN1/GluN2D (Fig. 3)",149.8 ± 18.0%
same,effect of EGTA injection on potentiation/modulation,"GluN1/GluN2D receptors; 5 mM EGTA injected vs controls (Fig. 6D, H)",no significant effect
same,IC50,[2]; 10 µM L-glutamate/10 µM glycine (Fig. 3),76.7 ± 19.1%
same,% inhibition of agonist-evoked current,[2]; [14],49 ± 8%
same,% potentiation of agonist-evoked current,[3]; [17],32 ± 4%
same,effect of PKA activation on % potentiation,GluN1/GluN2A receptors; [15],unchanged
same,% potentiation of agonist-evoked current,GluN1/GluN2A receptors; [16],45 ± 3%
same,effect of EGTA injection on modulation,GluN1/GluN2A receptors; 5 mM EGTA injected vs controls (Fig. 6E),no significant effect
same,effect of EGTA injection on potentiation/modulation,"GluN1/GluN2C receptors; 5 mM EGTA injected vs controls (Fig. 6C, G)",no significant effect
same,change of GluN1-GFP fluorescence lifetime (movement of the GluN1 CTD),[9],did not affect
same,% inhibition of agonist-evoked current,[4]; [14],89 ± 2%
CCN(Cc1cc(=O)n2c3c(sc2n1)CCC3)c1ccc(F)cc1 [GNE-8324],% inhibition of agonist-evoked current,[1]; [18],11 ± 2%
same,effect of GluN1 CTD-deletion on modulator activity at GluN2A receptors,[3],unaffected
same,% potentiation of agonist-evoked current,"GluN1/GluN2A receptors; 30 µM compound, 10 µM L-glutamate/10 µM glycine, GluN2A^WT (Fig. 4A)",35 ± 4%
O=C(O)c1cc2cc(/C=C/c3ccccc3[N+](=O)[O-])ccc2cc1O [UBP792],effect of GluN2B CTD-deletion on NAM activity,[5]; [19],did not display a significant effect
same,% inhibition of agonist-evoked current,[1]; [18],64 ± 6%
same,% inhibition of agonist-evoked current,"GluN1/GluN2D receptors; 30 µM compound, 10 µM L-glutamate/10 µM glycine, wild-type (Fig. 5B)",86 ± 1%
same,% inhibition of agonist-evoked current,"[2]; 30 µM compound, 10 µM L-glutamate/10 µM glycine (Fig. 5B)",68 ± 7%
same,% inhibition of agonist-evoked current,"GluN1/GluN2A receptors; 30 µM compound, 10 µM L-glutamate/10 µM glycine, WT (Fig. 5B)",22 ± 8%
same,effect of GluN2C CTD-deletion on NAM activity,[4]; [19],did not display a significant effect
